{"data": "Published values from different studies", "target": "Serine/threonine-protein kinase 4 (STK4, Homo sapiens, UniProt Q13043)", "Sequence (Q13043 1-487, as in one of the studies)": "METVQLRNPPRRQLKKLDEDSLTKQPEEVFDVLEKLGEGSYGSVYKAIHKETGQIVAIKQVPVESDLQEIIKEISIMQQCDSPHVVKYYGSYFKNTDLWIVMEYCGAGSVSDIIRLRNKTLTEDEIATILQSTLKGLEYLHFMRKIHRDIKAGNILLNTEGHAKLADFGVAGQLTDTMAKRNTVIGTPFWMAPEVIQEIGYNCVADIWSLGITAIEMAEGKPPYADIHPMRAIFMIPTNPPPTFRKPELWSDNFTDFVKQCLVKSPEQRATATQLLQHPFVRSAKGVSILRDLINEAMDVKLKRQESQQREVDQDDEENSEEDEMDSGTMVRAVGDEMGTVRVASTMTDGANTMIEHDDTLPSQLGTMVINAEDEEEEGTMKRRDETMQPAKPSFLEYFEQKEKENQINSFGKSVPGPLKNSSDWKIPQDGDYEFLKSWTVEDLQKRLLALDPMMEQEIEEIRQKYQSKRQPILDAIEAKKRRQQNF", "note": "Each line is one published result; the experiments were not run side by side."}
{"SMILES": "CCCS(=O)(=O)Nc1ccc(F)c(C(=O)c2c[nH]c3ncc(-c4ccc(Cl)cc4)cc23)c1F", "effect on": "enzyme activity", "action": "inhibitor", "concentration": "1 µM", "quantity": "inhibition", "result": "< 20%"}
{"SMILES": "CC(C)(O)[C@H]1CC[C@H](Nc2ccc3ncc(-c4cccc(C(F)(F)F)c4)n3n2)CC1", "effect on": "enzyme activity", "action": "inhibitor", "concentration": "1 µM", "quantity": "remaining activity", "result": "90.8%"}
{"SMILES": "O=C(Nc1cccnn1)N1CC(C/C=C/c2cncc(Oc3ccc(C(F)(F)F)cn3)n2)C1", "effect on": "cell-free assay", "technique": "competition with immobilised ligand", "concentration": "1 µM", "quantity": "remaining binding", "result": "100%"}
{"SMILES": "CC(C)(C)c1nc(-c2cccc(NS(=O)(=O)c3c(F)cccc3F)c2F)c(-c2ccnc(N)n2)s1", "effect on": "enzyme activity", "action": "inhibitor", "technique": "radiometric", "concentration": "1 µM", "quantity": "remaining activity", "result": "105%"}
{"SMILES": "CS(=O)(=O)CCNCc1ccc(-c2ccc3ncnc(Nc4ccc(OCc5cccc(F)c5)c(Cl)c4)c3c2)o1", "effect on": "cell-free assay", "concentration": "0.5 µM", "quantity": "remaining signal", "result": "99.4%"}
{"SMILES": "CCCCNc1ncc2c(-c3ccc(F)cc3)nn(C[C@H]3CC[C@H](N)CC3)c2n1", "effect on": "target engagement in cells", "action": "inhibitor", "technique": "chemoproteomics", "concentration": "20 mM", "quantity": "inhibition", "result": "48.3%"}
{"SMILES": "COc1cc2ncnc(Nc3ccc(Oc4ccccc4)c(C)c3C)c2cc1OC", "effect on": "enzyme activity", "action": "inhibitor", "concentration": "1 µM", "quantity": "inhibition", "result": "-7%"}
{"SMILES": "Cn1c2c(c3ccc(Cl)c(Cl)c31)C(C#N)C1(CCCC1)NC2=O (centres unmarked)", "effect on": "thermal stability", "technique": "DSF", "concentration": "10 µM", "quantity": "ΔTm", "result": "0.3 °C"}
{"SMILES": "CNC(=O)Nc1ccc2c(c1)CC[C@@]21OC(=O)N(CC(=O)N(Cc2ccc(F)cc2)[C@@H](C)C(F)(F)F)C1=O", "effect on": "cell-free assay", "technique": "competition with immobilised ligand", "concentration": "1 µM", "quantity": "remaining binding", "result": "100%"}
{"SMILES": "CC/C(=N\\NC(=O)NCc1cccc(O)c1)c1ccc(O)c(C)c1O", "effect on": "enzyme activity", "action": "inhibitor", "concentration": "0.1 µM", "quantity": "inhibition", "result": "-0.7%"}
{"SMILES": "CCN1CCN(Cc2ccc(NC(=O)c3ccc(C)c(Oc4ccnc5[nH]ccc45)c3)cc2C(F)(F)F)CC1", "effect on": "target engagement in cells", "action": "inhibitor", "technique": "chemoproteomics", "cell line": "Huh-7", "concentration": "1 µM", "quantity": "inhibition", "result": "-64.5%"}
{"SMILES": "c1ccc(CNc2nc(N3CCOc4ccccc43)nc3c2CCCC3)cc1", "effect on": "target engagement in cells", "action": "inhibitor", "technique": "chemoproteomics", "concentration": "20 mM", "quantity": "inhibition", "result": "1.2%"}
{"SMILES": "Cc1ccc(NC(=O)c2ccc(C)c(C(F)(F)F)c2)cc1C#Cc1nn(C2CCC(O)CC2)c2ncnc(N)c12 (centres unmarked)", "effect on": "cell-free assay", "concentration": "10 µM", "quantity": "remaining signal", "result": "109%"}
{"SMILES": "CC(C)c1ccc(NC(=O)c2cccs2)c(-c2nc3ccccc3[nH]c2=O)c1", "effect on": "enzyme activity", "action": "inhibitor", "concentration": "1 µM", "quantity": "activity vs control", "result": "118%"}
{"SMILES": "Nc1cnc(N2CCc3cc(S(=O)(=O)Nc4c(F)cc(Cl)cc4F)cc(N4CCCC4=O)c32)nc1", "effect on": "cell-free assay", "technique": "competition with immobilised ligand", "concentration": "1 µM", "quantity": "remaining binding", "result": "100%"}
{"SMILES": "O=C1Nc2ccc(Cl)cc2C1=Cc1cc(Cl)c(O)c(Cl)c1", "effect on": "cell-free assay", "concentration": "0.5 µM", "quantity": "remaining signal", "result": "32.5%"}
{"SMILES": "Cn1c2c(Cl)c(Cl)ccc2c2cn[nH]c(=O)c21", "effect on": "thermal stability", "technique": "DSF", "concentration": "10 µM", "quantity": "ΔTm", "result": "0.4 °C"}
{"SMILES": "Cc1sc(C(=O)NC2COC2)cc1-n1cc(NC(=O)Nc2c(F)cccc2Cl)cn1", "effect on": "enzyme activity", "action": "inhibitor", "concentration": "10 µM", "quantity": "remaining activity", "result": "107%"}
{"SMILES": "CS(=O)(=O)N1CCCC(NC(=O)[C@H](CCC2CCCCC2)NC(=O)c2ccc(CNC(=O)c3cnc4ccccn34)cc2)C1 (some centres unmarked)", "effect on": "cell-free assay", "technique": "competition with immobilised ligand", "concentration": "0.1 µM", "quantity": "remaining binding", "result": "100%"}
{"SMILES": "Cn1c2c(Cl)c(Cl)ccc2c2cc[nH]c(=O)c21", "effect on": "thermal stability", "technique": "DSF", "concentration": "10 µM", "quantity": "ΔTm", "result": "0.8 °C"}
{"SMILES": "O=C(Nc1ccc(Oc2ccc(F)cc2)cc1)N1CCc2ncccc2[C@H]1c1ccc(F)cc1", "effect on": "cell-free assay", "technique": "competition with immobilised ligand", "concentration": "1 µM", "quantity": "remaining binding", "result": "99%"}
{"SMILES": "CNC(=O)c1cc(Oc2ccc(NC(=O)Nc3ccc(Cl)c(C(F)(F)F)c3)cc2)ccn1", "effect on": "enzyme activity", "action": "inhibitor", "concentration": "0.3 µM", "quantity": "inhibition", "result": "-7%"}
{"SMILES": "Cn1nc(C(=O)NCc2ccc(C(=O)O)cc2)cc1-c1ccc2[nH]ccc2c1", "effect on": "cell-free assay", "technique": "competition with immobilised ligand", "concentration": "0.1 µM", "quantity": "remaining binding", "result": "80%"}
{"SMILES": "CCN(CC)CCNC(=O)c1c(C)[nH]c(/C=C2\\C(=O)Nc3ccc(F)cc32)c1C", "effect on": "cell-free assay", "concentration": "0.5 µM", "quantity": "remaining signal", "result": "10.7%"}
{"SMILES": "CN1CCC2(CC1)NC(=O)c1c(c3ccc(Cl)c(Cl)c3n1C)C2C#N (racemic)", "effect on": "thermal stability", "technique": "DSF", "concentration": "10 µM", "quantity": "ΔTm", "result": "0 °C"}
{"SMILES": "Cc1nccc(COC(=O)N2C[C@@H]3[C@@H](CNC(=O)c4ccc5[nH]nnc5c4)[C@@H]3C2)n1", "effect on": "cell-free assay", "technique": "competition with immobilised ligand", "concentration": "1 µM", "quantity": "remaining binding", "result": "100%"}
{"SMILES": "Cc1ccc(Nc2nccc(N(C)c3ccc4c(C)n(C)nc4c3)n2)cc1S(N)(=O)=O", "effect on": "enzyme activity", "action": "inhibitor", "concentration": "10 µM", "quantity": "inhibition", "result": "3%"}
{"SMILES": "CN(C)C(=O)Cn1cc(-c2nc(C3(c4ccc(-c5cnc(N)nc5)cc4)CC3)no2)cn1", "effect on": "cell-free assay", "technique": "competition with immobilised ligand", "concentration": "1 µM", "quantity": "remaining binding", "result": "90%"}
{"SMILES": "Cn1c2c(Cl)c(Cl)ccc2c2cc(N)[nH]c(=O)c21", "effect on": "thermal stability", "technique": "DSF", "concentration": "10 µM", "quantity": "ΔTm", "result": "1.5 °C"}
